For test [1], the target named is T1, Protein arginine N-methyltransferase 1 (Homo sapiens, UniProt Q99873). Description: Inhibition of human recombinant PRMT1-mediated arginine methylation at 10 uM using nonhistone protein Npl3 substrate by ELISA. (In general: ELISA stands for enzyme-linked immunosorbent assay.)
Target sequence in this assay (Q99873 whole entry, looked up): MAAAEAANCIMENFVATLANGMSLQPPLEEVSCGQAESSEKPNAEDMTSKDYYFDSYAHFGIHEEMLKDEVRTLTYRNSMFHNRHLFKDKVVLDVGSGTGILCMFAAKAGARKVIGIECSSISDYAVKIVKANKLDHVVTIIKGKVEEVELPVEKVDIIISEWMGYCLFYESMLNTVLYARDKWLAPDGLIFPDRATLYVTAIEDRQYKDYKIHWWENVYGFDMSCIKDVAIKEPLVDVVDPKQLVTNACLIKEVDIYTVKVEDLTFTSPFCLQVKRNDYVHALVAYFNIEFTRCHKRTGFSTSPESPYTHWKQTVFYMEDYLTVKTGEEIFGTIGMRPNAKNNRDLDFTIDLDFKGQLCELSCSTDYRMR
The target of test [2] is T1, Protein arginine N-methyltransferase 1. Kind of test: Inhibition of human recombinant PRMT1-mediated arginine methylation at 50 uM using nonhistone protein Npl3 substrate by ELISA.
Target sequence in this assay (Q99873 whole entry, looked up): as above
Test [3] has the same target. Description: Inhibition of human recombinant PRMT1-mediated arginine methylation using nonhistone protein Npl3 substrate by ELISA.
Target sequence in this assay (Q99873 whole entry): as the sequence (Q99873 whole entry, looked up) above
For test [4], the target named is T2, Histone-lysine N-methyltransferase SETD7 (Homo sapiens) (UniProt Q8WTS6).
T2 sequence (whole entry): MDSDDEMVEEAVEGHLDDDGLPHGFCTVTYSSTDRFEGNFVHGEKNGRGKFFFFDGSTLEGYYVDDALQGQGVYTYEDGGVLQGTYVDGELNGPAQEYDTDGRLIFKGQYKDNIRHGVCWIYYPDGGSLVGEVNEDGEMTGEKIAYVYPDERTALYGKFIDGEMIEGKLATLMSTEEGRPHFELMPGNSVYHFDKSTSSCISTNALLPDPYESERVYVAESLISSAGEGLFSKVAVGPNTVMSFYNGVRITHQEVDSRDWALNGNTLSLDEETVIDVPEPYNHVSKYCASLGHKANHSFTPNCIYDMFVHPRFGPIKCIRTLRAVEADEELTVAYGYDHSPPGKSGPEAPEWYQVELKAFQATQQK
Description: Inhibition of methyl transferase activity of SET7/9 at 50 uM using biotinylated histone H3(1-21) substrate by In-vitro time resolved fluorescence immunosorbent methyltransferase assay. The method, boiled down:
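Biotinylated human histone H3 peptide (aa 1-21, 20 pmol/well) bound to streptavidin plates. Recombinant human GST-Set7/9 preincubated with inhibitor (DMSO) 10 min at 30 °C, then transferred to wells; reaction started with SAM. Methylation detected with rabbit anti-methyl H3K4 antibody and europium-labelled anti-rabbit IgG, read by time-resolved fluorescence (340/615 nm) after enhancement solution.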

In test [5] the target is T3, Histone-arginine methyltransferase CARM1 (Mus musculus) (UniProt Q9WVG6).
T3 sequence (whole entry): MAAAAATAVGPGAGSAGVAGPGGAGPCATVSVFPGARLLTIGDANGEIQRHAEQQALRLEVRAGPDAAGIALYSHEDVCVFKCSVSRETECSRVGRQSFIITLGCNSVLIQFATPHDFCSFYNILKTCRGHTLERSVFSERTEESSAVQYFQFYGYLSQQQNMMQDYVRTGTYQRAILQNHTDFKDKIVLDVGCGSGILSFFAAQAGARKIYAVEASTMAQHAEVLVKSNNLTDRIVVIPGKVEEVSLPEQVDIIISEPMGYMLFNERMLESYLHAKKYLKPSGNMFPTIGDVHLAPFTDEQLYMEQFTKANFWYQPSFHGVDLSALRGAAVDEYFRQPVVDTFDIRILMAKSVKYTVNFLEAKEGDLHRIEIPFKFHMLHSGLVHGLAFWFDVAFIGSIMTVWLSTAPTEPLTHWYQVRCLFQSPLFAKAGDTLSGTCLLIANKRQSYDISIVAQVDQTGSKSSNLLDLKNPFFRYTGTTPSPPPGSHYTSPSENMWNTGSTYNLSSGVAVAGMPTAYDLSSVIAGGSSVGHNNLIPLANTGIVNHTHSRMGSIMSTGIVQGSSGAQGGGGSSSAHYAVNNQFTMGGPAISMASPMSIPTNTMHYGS
Kind of test: Inhibition of mouse FLAG-tagged CARM1-mediated arginine methylation using histone H3(1-31) and [14C]-SAM at 0.01 to 2 mM. The procedure, abridged:
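Flag-CARM1 (mouse, baculovirus-expressed, 250 nM) with 20 μM recombinant histone H3 and 10 μg/mL BSA in 50 mM Tris-HCl, 0.2 M NaCl, 0.5 mM DTT, pH 8.0, preincubated with inhibitor (0.01–2 mM) 30 min at room temperature, centrifuged; started with 10 μM ¹⁴C-SAM, 15 min at 25 °C. SDS-PAGE, phosphorimager quantitation of H3 radioactivity.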

For test [6], the system named is LNCaP. Kind of test: Inhibition of androgen-independent GAPDH gene transcription in human LNCAP cells by RT-PCR preincubated for 10 mins before 1 nM synthetic androgen R1881 addition. Format: functional, cell-based. The method, boiled down:
(§1)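 LNCaP cells washed with PBS, starved 24 h in phenol-red-free RPMI1640 with 0.5% double-stripped FCS, then treated with inhibitor or DMSO vehicle; 10 min later stimulated overnight with or without 10⁻⁹ M R1881. DNase I-treated Trizol RNA reverse transcribed; target mRNA quantified by SYBR green I quantitative PCR with ROX passive reference.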

The subject of test [7] is LNCaP. Description: Inhibition of androgen dependent transcription in human LNCAP cells assessed as blockade of R1881-induced transcription at 1 to 25 uM by androgen derived MMTV-luciferase reporter gene assay. Format: functional, cell-based. The method, boiled down:
(§2)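 LNCaP cells (2×10^5) grown in RPMI1640/10% FCS, switched to phenol-red-free RPMI1640 with 10% double-stripped FCS, transfected with 500 ng MMTV-Luc (androgen-driven) or TK-Luc (androgen-independent) reporter per well. Six hours later inhibitor or DMSO added, then overnight with or without 10^-10 M R1881; luciferase read. Three experiments in duplicate, mean + SD (n = 6).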
A general note: In a reporter assay the amount or activity of a reporter protein is the signal.

Test [8] relates to LNCaP. Kind of test: Inhibition of thymidine kinase promoter dependent transcription in human LNCAP cells at 1 uM by androgen-nondependent thymidine kinase-luciferase reporter gene assay. Format: functional, cell-based. The method, boiled down:
as §2

The test system of test [9] is LNCaP. Kind of test: Inhibition of androgen dependent […] gene transcription in human LNCAP cells by RT-PCR preincubated for 10 mins before 1 nM synthetic androgen R1881 addition. Format: functional, cell-based. The procedure, abridged: as §1
In test [10] the test system is LNCaP. Kind of test: Growth inhibition of human LNCAP cells by MTS assay. Format: functional. On the technique in general: Formazan colour is commonly taken as a measure of viable cells.
Test [11] concerns LNCaP. Kind of test: Inhibition of androgen dependent MAF gene transcription in human LNCAP cells by RT-PCR preincubated for 10 mins before 1 nM synthetic androgen R1881 addition. Format: functional, cell-based. The procedure, abridged: as §1
Test [12] has as its system LNCaP. Kind of test: Inhibition of androgen dependent FKBP5 gene transcription in human LNCAP cells by RT-PCR preincubated for 10 mins before 1 nM synthetic androgen R1881 addition. Format: functional, cell-based. The procedure, abridged:
as §1

Test [13] concerns LNCaP. Kind of test: Inhibition of androgen dependent IGF1-R gene transcription in human LNCAP cells by RT-PCR preincubated for 10 mins before 1 nM synthetic androgen R1881 addition. Format: functional, cell-based. The procedure, abridged: as §1
Test [14] relates to LNCaP. Kind of test: Inhibition of androgen dependent PER1 gene transcription in human LNCAP cells by RT-PCR preincubated for 10 mins before 1 nM synthetic androgen R1881 addition. Format: functional, cell-based. The method, boiled down:
as §1

Test [15] has as its system LNCaP. Kind of test: Inhibition of androgen dependent CXCR4 gene transcription in human LNCAP cells by RT-PCR preincubated for 10 mins before 1 nM synthetic androgen R1881 addition. Format: functional, cell-based. The procedure, abridged: as §1
Test [16] deals with LNCaP. Description: Inhibition of thymidine kinase promoter dependent transcription in human LNCAP cells at 10 uM by androgen-nondependent thymidine kinase-luciferase reporter gene assay. Format: functional, cell-based. The method, boiled down: as §2
Test [17] in a line: Growth inhibition of human MCF7a cells by MTS assay. Format: functional.
Test [18] has as its system LNCaP. Description: Inhibition of androgen dependent MAK gene transcription in human LNCAP cells by RT-PCR preincubated for 10 mins before 1 nM synthetic androgen R1881 addition. Format: functional, cell-based. The procedure, abridged:
as §1

For test [19], the system named is LNCaP. Kind of test: Inhibition of androgen dependent ELK4 gene transcription in human LNCAP cells by RT-PCR preincubated for 10 mins before 1 nM synthetic androgen R1881 addition. Format: functional, cell-based. The procedure, abridged:
as §1

Test [20] concerns LNCaP. Description: Inhibition of androgen dependent TMPRSS2 gene transcription in human LNCAP cells by RT-PCR preincubated for 10 mins before 1 nM synthetic androgen R1881 addition. Format: functional, cell-based. The procedure, abridged: as §1
In test [21] the test system is LNCaP. Kind of test: Inhibition of androgen dependent GREB1 gene transcription in human LNCAP cells by RT-PCR preincubated for 10 mins before 1 nM synthetic androgen R1881 addition. Format: functional, cell-based. The procedure, abridged:
as §1

Test [22] deals with LNCaP. Description: Inhibition of androgen dependent NKX3.1 gene transcription in human LNCAP cells by RT-PCR preincubated for 10 mins before 1 nM synthetic androgen R1881 addition. Format: functional, cell-based. The method, boiled down: as §1
Test [23] has as its system LNCaP. Kind of test: Inhibition of androgen dependent transcription in human LNCAP cells assessed as blockade of R1881-induced transcription at 25 uM by androgen derived MMTV-luciferase reporter gene assay. Format: functional, cell-based. The procedure, abridged: as §2

In ChEMBL document CHEMBL1795306, “Acyl derivatives of p-aminosulfonamides and dapsone as new inhibitors of the arginine methyltransferase hPRMT1” (Bioorg Med Chem, 2011) one finds inhibition, IC50 and GI50 data, which are given here for 24 compounds.

The source made the active and inactive calls. The calls are words filed in the database; no cut-off is given here.

The inhibition is how much of the control response was suppressed. Regarding `CCC(=O)Nc1ccc(S(=O)(=O)c2ccc(N)cc2)cc1`, the figures for the inhibition in [1] and in test [2] were 23.5% and 70.6%, respectively.

As for `Nc1ccc(C(=O)NCc2ccccc2)cc1`, the inhibition in test [2] stood at 47%.

Regarding `CC(NS(=O)(=O)c1ccc(N)cc1)c1ccccc1` (configuration not stated), the inhibition in test [1] came out at 28%; in test [2] it was 40%.

On to `Nc1ccc(S(=O)(=O)NCc2ccc(Cl)cc2)cc1`, for which the inhibition in test [2] was under 5%.

Regarding `CCC(=O)Nc1ccc(S(=O)(=O)c2ccc(NC(=O)CC)cc2)cc1`, the inhibition in test [2] is under 5%.

The IC50 is the point on the concentration scale where inhibition reaches its midpoint. Regarding `Nc1ccc(S(=O)(=O)NCc2ccccn2)cc1`, in test [3], the IC50 came out at 70.7 µM. Besides, the inhibition in [4] was 14%.

Turning to `O=S(=O)(NCCc1ccccc1)c1ccc(NS(=O)(=O)c2ccc(Cl)cc2)cc1`, the IC50 in [3] was determined as 5 µM. For the same compound, the inhibition result in test [5] is “inactive”. In test [4], the inhibition worked out at 58%.

Regarding `Nc1ccc(S(=O)(=O)c2ccc(NC(=O)Cc3ccccc3)cc2)cc1`, the inhibition in test [1] was 35.3%; in test [4], under 5%; in test [2], 41.2%.

As for `O=C(Nc1ccc(S(=O)(=O)NCCc2ccccc2)cc1)c1ccccc1`, the results for the inhibition in test [1] and in test [2] were 15% and 20%, respectively.

`COc1ccc(CNS(=O)(=O)c2ccc(N)cc2)cc1`: the inhibition came to 12% in [1] and 19% in [2].

In test [4], `O=C(Cc1ccccc1)Nc1ccc(S(=O)(=O)c2ccc(NC(=O)Cc3ccccc3)cc2)cc1` yielded an inhibition of 31%.

In the case of `CC(NC(=O)c1ccc(N)cc1)c1ccccc1` (configuration not stated), the inhibition in [2] was determined as 34%.

Take `Nc1ccc(S(=O)(=O)NCCc2ccc(Cl)cc2)cc1`: the inhibition in test [2] is under 5%.

As to `O=S(=O)(NCCc1ccccc1)c1ccc(Cl)cc1`, the inhibition in test [2] was under 5%.

In the case of `Nc1ccc(S(=O)(=O)c2ccc(NC(=O)NCc3ccccc3)cc2)cc1`, the inhibition in [1] was under 5%; in [2] it was 13.6%.

As for `O=C(Cc1ccccc1)Nc1ccc(S(=O)(=O)NCCc2ccccc2)cc1`, the inhibition in test [1] is under 5%; in [2], 10%.

As usually defined, the GI50 is the concentration that inhibits growth by half. In the case of `O=C(CCl)Nc1ccc(S(=O)(=O)c2ccc(NC(=O)CCl)cc2)cc1`, the IC50 in test [3] turned out to be 1.5 µM. Further, the inhibition result (with LNCaP [6]; in the test with LNCaP [8]; in [5]; with LNCaP [16]) was “inactive” in each case. The inhibition entry with LNCaP [7], in the test with LNCaP [9], in the test with LNCaP [11], in the test with LNCaP [12], with LNCaP [13] and in the test with LNCaP [14] was “Active” throughout. The inhibition result in the test on LNCaP [15], with LNCaP [18], in the test on LNCaP [19], in the test with LNCaP [20], with LNCaP [21] and with LNCaP [22] was “Active” in each case. The GI50 with LNCaP [10] was found to be 4.49 µM; in test [17], 1.97 µM. In test [4], the inhibition is under 5%.

Turning to `O=C(Nc1ccc(S(=O)(=O)NCCc2ccccc2)cc1)c1ccc(Br)cc1`, the inhibition in [1] was determined as 23%; in test [2], 41%.

Compound `O=C(Nc1ccc(S(=O)(=O)NCCc2ccccc2)cc1)c1ccc(Cl)c(Cl)c1` showed an inhibition in test [4] of 37%. Moreover, the inhibition entry in the test with LNCaP [23] was “Active”. It took 52.2 µM to inhibit growth in test [17] by half (GI50).

With `O=C(Nc1ccc(S(=O)(=O)NCCc2ccccc2)cc1)c1ccc(-c2ccccc2)cc1`, the inhibition in test [1] is 39%; in test [2], 42%.

For the compound `CCCC(=O)Nc1ccc(S(=O)(=O)c2ccc(NC(=O)CCC)cc2)cc1`, the values for the inhibition in test [1] and in test [2] were 14.7% and 44.1%, respectively.

As to `Nc1ccc(S(=O)(=O)NCCc2ccc(O)cc2)cc1`, the inhibition in [1] came to 30%; in test [2], 37%.

Consider `Nc1ccc(C(=O)Nc2ccc(S(=O)(=O)NCCc3ccccc3)cc2)cc1`, for which the inhibition in test [1] and in test [2] was 40% each time.

Regarding `Nc1ccc(S(=O)(=O)NCc2ccccc2)cc1`, the inhibition was determined as 22% in test [1] and 28% in [2].
